Columns and labels:
[1] = system: MGC-803; assay: Cell cycle arrest in human MGC803 cells assessed as accumulation at G0/G1 phase at 0.25 umol/L after 24 hrs by propidium iodide staining-based flow cytometric analysis (reference value: 43.68%); format: functional
[2] = system: MGC-803; assay: Cell cycle arrest in human MGC803 cells assessed as accumulation at G2/M phase at 1 umol/L after 12 hrs by propidium iodide staining-based flow cytometric analysis (reference value: 17.59%); format: functional
[3] = system: MGC-803; assay: Cell cycle arrest in human MGC803 cells assessed as accumulation at G2/M phase at 0.5 umol/L after 12 hrs by propidium iodide staining-based flow cytometric analysis (reference value: 17.59%); format: functional
[4] = system: MGC-803; assay: Cell cycle arrest in human MGC803 cells assessed as accumulation at G2/M phase at 0.25 umol/L after 12 hrs by propidium iodide staining-based flow cytometric analysis (reference value: 17.59%); format: functional
[5] = system: MGC-803; assay: Cell cycle arrest in human MGC803 cells assessed as accumulation at S phase at 1 umol/L after 12 hrs by propidium iodide staining-based flow cytometric analysis (reference value: 41.43%); format: functional
[6] = system: MGC-803; assay: Cell cycle arrest in human MGC803 cells assessed as accumulation at S phase at 0.5 umol/L after 12 hrs by propidium iodide staining-based flow cytometric analysis (reference value: 41.43%); format: functional
[7] = system: MGC-803; assay: Cell cycle arrest in human MGC803 cells assessed as accumulation at S phase at 0.25 umol/L after 12 hrs by propidium iodide staining-based flow cytometric analysis (reference value: 41.43%); format: functional
[8] = system: MGC-803; assay: Cell cycle arrest in human MGC803 cells assessed as accumulation at G0/G1 phase at 1 umol/L after 12 hrs by propidium iodide staining-based flow cytometric analysis (reference value: 39.17%); format: functional
[9] = system: MGC-803; assay: Cell cycle arrest in human MGC803 cells assessed as accumulation at G0/G1 phase at 0.5 umol/L after 12 hrs by propidium iodide staining-based flow cytometric analysis (reference value: 39.17%); format: functional
[10] = system: MGC-803; assay: Cell cycle arrest in human MGC803 cells assessed as accumulation at G0/G1 phase at 0.25 umol/L after 12 hrs by propidium iodide staining-based flow cytometric analysis (reference value: 39.17%); format: functional
[11] = system: MGC-803; assay: Induction of apoptosis in human MGC803 cells after 12 hrs by annexin-V-FITC/propidium iodide staining-based flow cytometric analysis; format: functional, cell-based
Procedure, shortened: (§1)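 MGC-803 cells were plated at 5.0×10^4 cells/mL, held 12 h at 37 °C, then given complete medium (blank) or compound at 0, 0.25, 0.5 or 1.0 µmol/L for 12 h. Quadrants: live (annexin−/PI−), early apoptotic (annexin+/PI−), late apoptotic (annexin+/PI+), damaged (annexin−/PI+).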

[12] = system: MGC-803; assay: Induction of apoptosis in human MGC803 cells assessed as live cells at 1 umol/L after 12 hrs by annexin-V-FITC/propidium iodide staining-based flow cytometric analysis (reference value: 88.9%); format: functional; procedure, shortened: as §1
[13] = system: MGC-803; assay: Induction of apoptosis in human MGC803 cells assessed as live cells at 0.5 umol/L after 12 hrs by annexin-V-FITC/propidium iodide staining-based flow cytometric analysis (reference value: 88.9%); format: functional; procedure, shortened: as §1
[14] = system: MGC-803; assay: Induction of apoptosis in human MGC803 cells assessed as live cells at 0.25 umol/L after 12 hrs by annexin-V-FITC/propidium iodide staining-based flow cytometric analysis (reference value: 88.9%); format: functional; procedure, shortened: as §1
[15] = system: MGC-803; assay: Induction of apoptosis in human MGC803 cells assessed as damaged cells at 1 umol/L after 12 hrs by annexin-V-FITC/propidium iodide staining-based flow cytometric analysis (reference value: 1.9%); format: functional; procedure, shortened: as §1
[16] = system: MGC-803; assay: Induction of apoptosis in human MGC803 cells assessed as damaged cells at 0.5 umol/L after 12 hrs by annexin-V-FITC/propidium iodide staining-based flow cytometric analysis (reference value: 1.9%); format: functional; procedure, shortened: as §1
[17] = system: MGC-803; assay: Induction of apoptosis in human MGC803 cells assessed as damaged cells at 0.25 umol/L after 12 hrs by annexin-V-FITC/propidium iodide staining-based flow cytometric analysis (reference value: 1.9%); format: functional; procedure, shortened: as §1
[18] = system: MGC-803; assay: Induction of apoptosis in human MGC803 cells assessed as early apoptotic cells at 1 umol/L after 12 hrs by annexin-V-FITC/propidium iodide staining-based flow cytometric analysis (reference value: 3.7%); format: functional; procedure, shortened: as §1
[19] = system: MGC-803; assay: Induction of apoptosis in human MGC803 cells assessed as early apoptotic cells at 0.5 umol/L after 12 hrs by annexin-V-FITC/propidium iodide staining-based flow cytometric analysis (reference value: 3.7%); format: functional; procedure, shortened: as §1
[20] = system: MGC-803; assay: Induction of apoptosis in human MGC803 cells assessed as early apoptotic cells at 0.25 umol/L after 12 hrs by annexin-V-FITC/propidium iodide staining-based flow cytometric analysis (reference value: 3.7%); format: functional; procedure, shortened: as §1
[21] = system: MGC-803; assay: Induction of apoptosis in human MGC803 cells assessed as late apoptotic cells at 1 umol/L after 12 hrs by annexin-V-FITC/propidium iodide staining-based flow cytometric analysis (reference value: 5.5%); format: functional; procedure, shortened: as §1
[22] = system: MGC-803; assay: Induction of apoptosis in human MGC803 cells assessed as late apoptotic cells at 0.5 umol/L after 12 hrs by annexin-V-FITC/propidium iodide staining-based flow cytometric analysis (reference value: 5.5%); format: functional; procedure, shortened: as §1
[23] = system: MGC-803; assay: Induction of apoptosis in human MGC803 cells assessed as late apoptotic cells at 0.25 umol/L after 12 hrs by annexin-V-FITC/propidium iodide staining-based flow cytometric analysis (reference value: 5.5%); format: functional; procedure, shortened: as §1
[24] = system: MGC-803; assay: Ratio of 5-fluorouracil IC50 to compound IC50 for growth inhibition of human MGC803 cells; format: functional
Procedure, shortened: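 The IC50 ratio uses MGC-803 values from the 72 h MTT assay: cells seeded at 5×10^3 per well, compound exposure 72 h, MTT 4 h at 37 °C, A570 read after DMSO solubilization. Triplicate wells, three experiments. IC50 values were taken from dose–response curves, with 5-fluorouracil as the reference.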

[25] = Cytotoxicity against human EC109 cells assessed as growth inhibition after 72 hrs by MTT assay; format: functional, cell-based; details: ECa-109, 72 h
Procedure, shortened: (§2)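 Exponentially growing cells were seeded at 5×10^3 per well and held 24 h at 37 °C. Medium was then replaced with fresh medium containing a range of concentrations, and cells were exposed for 72 h. MTT (5 mg/mL) was added for 4 h at 37 °C, formazan was dissolved in DMSO and A570 was read. Triplicate wells per concentration, three experiments. IC50 was taken from dose–response curves of inhibition ratio.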

[26] = system: PC-3; assay: Cytotoxicity against human PC3 cells assessed as growth inhibition after 72 hrs by MTT assay; format: functional, cell-based; details: PC-3, 72 h; procedure, shortened: as §2
[27] = system: MCF7; assay: Cytotoxicity against human MCF7 cells assessed as growth inhibition after 72 hrs by MTT assay; format: functional, cell-based; details: MCF7, 72 h; procedure, shortened: as §2
[28] = system: MGC-803; assay: Cytotoxicity against human MGC803 cells assessed as growth inhibition after 72 hrs by MTT assay; format: functional, cell-based; details: MGC-803, 72 h; procedure, shortened: as §2
[29] = system: MGC-803; assay: Cell cycle arrest in human MGC803 cells assessed as accumulation at G2/M phase at 0.25 to 1 umol/L by propidium iodide staining-based flow cytometric analysis; format: functional; details: TDE = time-dependent effect
[30] = system: MGC-803; assay: Cell cycle arrest in human MGC803 cells assessed as accumulation at G2/M phase after 12 to 24 hrs by propidium iodide staining-based flow cytometric analysis; format: functional
[31] = system: MGC-803; assay: Cell cycle arrest in human MGC803 cells assessed as accumulation at G2/M phase at 1 umol/L after 24 hrs by propidium iodide staining-based flow cytometric analysis (reference value: 15.12%); format: functional
[32] = system: MGC-803; assay: Cell cycle arrest in human MGC803 cells assessed as accumulation at G2/M phase at 0.5 umol/L after 24 hrs by propidium iodide staining-based flow cytometric analysis (reference value: 15.12%); format: functional
[33] = system: MGC-803; assay: Cell cycle arrest in human MGC803 cells assessed as accumulation at G2/M phase at 0.25 umol/L after 24 hrs by propidium iodide staining-based flow cytometric analysis (reference value: 15.12%); format: functional
[34] = system: MGC-803; assay: Cell cycle arrest in human MGC803 cells assessed as accumulation at S phase at 1 umol/L after 24 hrs by propidium iodide staining-based flow cytometric analysis (reference value: 39.56%); format: functional
[35] = system: MGC-803; assay: Cell cycle arrest in human MGC803 cells assessed as accumulation at S phase at 0.5 umol/L after 24 hrs by propidium iodide staining-based flow cytometric analysis (reference value: 39.56%); format: functional
[36] = system: MGC-803; assay: Cell cycle arrest in human MGC803 cells assessed as accumulation at S phase at 0.25 umol/L after 24 hrs by propidium iodide staining-based flow cytometric analysis (reference value: 39.56%); format: functional
[37] = system: MGC-803; assay: Cell cycle arrest in human MGC803 cells assessed as accumulation at G0/G1 phase at 1 umol/L after 24 hrs by propidium iodide staining-based flow cytometric analysis (reference value: 43.68%); format: functional
[38] = system: MGC-803; assay: Cell cycle arrest in human MGC803 cells assessed as accumulation at G0/G1 phase at 0.5 umol/L after 24 hrs by propidium iodide staining-based flow cytometric analysis (reference value: 43.68%); format: functional

For `CC(C)(C)OC(=O)N1CCN(C(=S)SCc2cn(Cc3ccccc3Cl)nn2)CC1`, the Activity [1] was 27.21%, the Activity [2] was 64.1% and the Activity [3] was 34.29%. The Activity [4] was 22.2%, the Activity [5] was 30.36% and the Activity [6] was 36.01%. For the same compound, the Activity [7] was 39.06%, the Activity [8] was 11.95% and the Activity [9] was 30.04%. The Activity [10] was 38.7%, the Activity [11] was “Dose-dependent effect” and the Activity [12] was 54.6%. It also gave an Activity [13] of 74.1%, an Activity [14] of 84.8% and an Activity [15] of 2.3%. The Activity [16] was 2.9%, the Activity [17] was 1.9% and the Activity [18] was 35.1%. For the same compound, the Activity [19] was 14.6%, the Activity [20] was 7.7% and the Activity [21] was 8.1%. The Activity [22] was 8.4%, the Activity [23] was 5.5% and the “Ratio IC50” value [24] was 14. For the same compound, the IC50 [25] was 11.9 µM, the IC50 [26] was 12.5 µM and the IC50 [27] was 6.09 µM. For the same compound, the IC50 [28] was 0.49 µM, the Activity [29] was “tde” and the Activity [30] was “Dose-dependent effect”. The Activity [31] was 80.05%, the Activity [32] was 68.1% and the Activity [33] was 38.75%. The Activity [34] was 10.67%, the Activity [35] was 14.81% and the Activity [36] was 34.35%. The Activity [37] was 1.62% and the Activity [38] was 9.13%.

— ChEMBL document CHEMBL2331191, “Design and synthesis of novel 1,2,3-triazole-dithiocarbamate hybrids as potential anticancer agents” (Eur J Med Chem, 2013)
